The M2OR odorant receptor database

Target: T1, OR5M3 (Homo sapiens) (UniProt Q8NGP4)
T1 sequence (whole entry): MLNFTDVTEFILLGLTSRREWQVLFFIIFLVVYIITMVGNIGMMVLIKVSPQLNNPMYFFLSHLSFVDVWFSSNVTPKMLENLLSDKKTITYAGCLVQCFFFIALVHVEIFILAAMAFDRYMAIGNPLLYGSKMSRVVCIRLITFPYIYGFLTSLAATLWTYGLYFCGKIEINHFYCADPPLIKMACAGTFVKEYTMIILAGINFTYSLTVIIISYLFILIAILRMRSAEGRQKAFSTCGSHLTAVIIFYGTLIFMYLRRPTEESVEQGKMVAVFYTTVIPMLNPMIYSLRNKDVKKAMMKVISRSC
Settings: stereoisomer not certain
How it was run: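 Each receptor–molecule pair is labelled responsive or non-responsive (inactive) according to whether the original authors judged the measured signal statistically different from baseline. The data were taken from the main text and supplementary material of published papers and checked for typos and inconsistencies. Assay methods differed by source, with transient luciferase assays in mammalian cell lines being common.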
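Also: active if original authors judged signal statistically different from baseline.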

Odorant receptor agonist call, inactive:
CCOC(C)OCC
CC1=CCC(C(C)(C)S)CC1 (configuration not stated)
CCCCCCCC1CCC(=O)O1 (configuration not stated)
CC1(C)OC=CC1=O
CCC=CCC=O
CCCSSCCC
CCCCCCCCCO
CCCCCCCCC1CCC(=O)O1 (configuration not stated)
SCc1cccs1
CSCSC
CCOC(=O)C=Cc1ccccc1
C=Cc1ccc(O)cc1
CCCCCC(C)O (configuration not stated)
SCCc1ccccc1
CCc1cccc(O)c1
C=CC(=O)CC=CCC
CC(C)c1ccc(C=O)cc1
C=CCSC
CC(C)CCO
CCOC(=O)C(C)CC (configuration not stated)
CCCSSSC
CC(=O)c1ccc(C)cc1
CC(=O)C=CC1=C(C)CCCC1(C)C
CCCCCC=CC=CC=O
CCCCCC(=O)OCC
CCC(=O)C(C)S (configuration not stated)
COC(=O)C(C)C
CC(=O)OCC=Cc1ccccc1
COC1=C(C)OC(C)C1=O (configuration not stated)
CCCC(O)CC(=O)OCC (configuration not stated)
CCCCC(C)CCC(=O)O (configuration not stated)
Cc1occc(=O)c1O
